Results taken from ChEMBL document CHEMBL4033777, “Next-Generation Hypoxic Cell Radiosensitizers: Nitroimidazole Alkylsulfonamides” (J Med Chem, 2018).
pIC50: −log10 of the molar value. In brackets after ≈: the same amount, converted by molar mass.

Columns and labels:
HCT-116 [1] = assay: (§1) Hypoxia radiosensitization activity in human HCT116 cells assessed as survival ratio by measuring ratio of cell survival with radiation in absence to presence of compound at 0.11 mM preincubated for 1 hr followed by 6 to 29 Gy irradiation measured after 10 days by methylene blue staining-based cell counting method; assay type: functional
HCT-116 [2] = assay: as §1, with “method relative to misonidazole” for “method”; assay type: functional
HCT-116 [3] = assay: Cytotoxicity against human HCT116 cells at anoxic IC50 incubated for 1 hr at 21 degC by clonogenic survival assay; conditions: hct-116, 1 h
HCT-116 [4] = assay: Hypoxic cytotoxicity ratio of IC50 for human HCT116 cells under oxic condition to IC50 for human HCT116 cells under anoxic condition
In short: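 HCT116 cells, 700 per well and attached 2 h, got a 4 h exposure to 3-fold serial dilutions (<1% DMSO) under air or in a Pd-catalyst anaerobic chamber with pre-equilibrated medium. Cells were washed, regrown 5 days, and stained with sulforhodamine B to give IC50. HCR = oxic IC50 / anoxic IC50.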

HCT-116 [5] = assay: as §1, with “2.1” for “0.11”; assay type: functional
HCT-116 [6] = assay: (§2) Hypoxia radiosensitization activity in human HCT116 cells assessed as sensitizer enhancement ratio by measuring ratio of radiation dose for 1% survival in absence to presence of compound at 2.1 mM preincubated for 1 hr followed by irradiation measured after 10 days by methylene blue staining-based cell counting method relative to misonidazole; assay type: functional
HCT-116 [7] = assay: as §1, with “with 15 Gy” for “with”, “anoxic IC50” for “0.11 mM”, “15” for “6 to 29”; assay type: functional
In short: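 Anoxic HCT116 cells were seeded at 10^5/well and treated at the anoxic IC50 concentration for 1 h at room temperature. They were irradiated with 15 Gy (60Co, ~2 Gy/min) in a sealed steel box, then plated clonogenically. Colonies of >50 cells were counted […]. SR15 = survival with radiation / survival with drug + radiation.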

HCT-116 [8] = assay: as §2, with “method” for “method relative to misonidazole”; assay type: functional
HCT-116 [9] = assay: Cytotoxicity against human HCT116 cells incubated for 4 hrs under anaerobic condition measured after 5 days by sulforhodamine B assay; assay type: functional, cell-based
In short: (§3)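 STR-authenticated, mycoplasma-free HCT116 cells in αMEM + 5% FCS were seeded at 700 cells/well and allowed 2 h to attach. Drug was added from DMSO stocks (<1% DMSO) in serial 3-fold dilutions for 4 h, oxic or anoxic (Pd-catalyst anaerobic chamber, medium pre-equilibrated ≥3 days). After washing, cells regrew for 5 days before SRB staining and IC50 determination.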

HCT-116 [10] = assay: as §1, with “0.08” for “0.11”; assay type: functional
HCT-116 [11] = assay: Cytotoxicity against human HCT116 cells incubated for 4 hrs under aerobic condition measured after 5 days by sulforhodamine B assay; assay type: cell-based; in short: as §3
HCT-116 [12] = assay: as §1, with “0.08” for “0.11”, “method relative to misonidazole” for “method”; assay type: functional
[13] = Solubility of the compound in alphaMEM containing 5% FCS and 1% DMSO by HPLC analysis; assay type: physicochemical
In short: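 Saturated drug solutions were incubated at 37 °C in αMEM with 5% FCS and 1% DMSO. Dissolved drug was quantified by HPLC.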

HCT-116 [14] = assay: as §2, with “0.68” for “2.1”, “method” for “method relative to misonidazole”; assay type: functional
HCT-116 [15] = assay: as §1, with “0.68” for “0.11”, “method relative to misonidazole” for “method”; assay type: functional
HCT-116 [16] = assay: as §2, with “0.68” for “2.1”; assay type: functional
HCT-116 [17] = assay: as §1, with “0.68” for “0.11”; assay type: functional
HCT-116 [18] = assay: as §2, with “0.08” for “2.1”; assay type: functional
HCT-116 [19] = assay: as §2, with “0.08” for “2.1”, “method” for “method relative to misonidazole”; assay type: functional
[20] = Electrophilicity of the compound in pH 7 phosphate buffer assessed as one-electron reduction potential
In short: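 The one-electron reduction potential was set by pulse radiolysis equilibria at pH 7.0 (2.5 mM phosphate), established within 20 µs against benzylviologen, methylviologen or triquat. ΔE came from equilibrium constants via the Nernst equation, at three concentration ratios and 22 ± 2 °C.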

Mus musculus [21] = assay: Toxicity in NIH-III mouse xenografted with human HCT116 cells assessed as change in body weight with 12.5 Gy radiation at 2.20 mmol/kg, iv administered as single dose; conditions: in vivo
Mus musculus [22] = assay: Drug level in NIH-III mouse assessed as maximum achievable dose at 10 ml/kg, iv; assay type: ADME; conditions: in vivo
In short: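 Non-tumor-bearing female NIH-III mice (~20 g) received freshly prepared solutions i.v. at 10 mL/kg in 0.9% saline with 1% DMSO, or saline with 2 molar equivalents NaHCO3 for phosphate prodrugs. MAD was the maximum dose that dissolved in the injection volume.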

[23] = Cmax in tumor of NIH-III mouse xenografted with human HCT116 cells at 2.20 mmol/kg, iv administered as single dose by HPLC analysis; assay type: ADME, organism-based, Neoplasm; set-up: dose 2.2 mmol/kg, route intravenous; conditions: in vivo
In short: (§4)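 Female NIH-III mice bearing subcutaneous HCT116 xenografts (10^6 cells inoculated). At ca. 300 mm3 tumor size, a single i.v. dose was given at the MAD or 75% of the MTD. Vehicle was 0.9% saline with 1% DMSO, or saline with 2 molar equivalents NaHCO3 for phosphate prodrugs. Plasma and tumor were sampled at multiple times by cardiac puncture and excision, assayed by HPLC, and analysed noncompartmentally.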

HCT-116 [24] = assay: In vivo hypoxia radiosensitization activity in human HCT116 cells xenografted in NIH-III mouse assessed as survival ratio by measuring ratio of cell survival with 12.5 Gy radiation in absence to presence of compound at 2.20 mmol/kg, iv pretreated as single dose for 10 mins followed by irradiation measured after 18 hrs by excision assay; assay type: functional
[25] = Tmax in plasma of NIH-III mouse xenografted with human HCT116 cells at 2.20 mmol/kg, iv administered as single dose by HPLC analysis; assay type: ADME, organism-based; conditions: 2.2 mmol/kg
In short: (§5)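 Female NIH-III mice bearing subcutaneous HCT116 tumors (10^6 cells; ~300 mm3) got a single i.v. dose at the MAD or 75% of the MTD. Vehicle was saline with 1% DMSO, or saline with 2 equivalents of NaHCO3 for the phosphates. Plasma and tumor were sampled at multiple times by cardiac puncture and excision, drug was measured by HPLC, and Tmax came from noncompartmental analysis.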

Plasma = assay: Cmax in plasma of NIH-III mouse xenografted with human HCT116 cells at 2.20 mmol/kg, iv administered as single dose by HPLC analysis; assay type: ADME, organism-based; set-up: dose 2.2 mmol/kg, route intravenous; conditions: in vivo; in short: as §4
[26] = Tmax in tumor of NIH-III mouse xenografted with human HCT116 cells at 2.20 mmol/kg, iv administered as single dose by HPLC analysis; assay type: ADME, organism-based, Neoplasm; conditions: 2.2 mmol/kg; in short: as §5

Row | solubility [13] | Compound | Activity (HCT-116 [3]) | Ratio IC50 (HCT-116 [4]) | Ratio (HCT-116 [7]) | pIC50 (HCT-116 [9]) | other results
1 | – | COCCNS(=O)(=O)Cn1cncc1[N+](=O)[O-] | Non-Toxic | – | – | – | Ratio (HCT-116 [1]): 1.9; fold change (FC) (HCT-116 [2]): 0.44
2 | – | O=[N+]([O-])c1cncn1CS(=O)(=O)NCCN1CCOCC1 | Non-Toxic | 1.4 | 60 | 2.68 | Ratio (HCT-116 [5]): 8.2; fold change (FC) (HCT-116 [6]): 1.01; Ratio (HCT-116 [8]): 1.43
3 | – | COCCNS(=O)(=O)Cn1ccnc1[N+](=O)[O-] | Non-Toxic | – | – | – | Ratio (HCT-116 [10]): 2.9; pIC50 (HCT-116 [11]): 2.32 to 3.42; fold change (FC) (HCT-116 [12]): 0.78
4 | > 49.3 mM | Cc1ncc([N+](=O)[O-])n1CCS(=O)(=O)NCCO | Non-Toxic | 1.3 | 3.4 | 3.40 | Ratio (HCT-116 [14]): 1.176; fold change (FC) (HCT-116 [15]): 0.36; fold change (FC) (HCT-116 [16]): 0.82; Ratio (HCT-116 [17]): 1.616
5 | 2.77 mM (≈ 0.843 mg/mL) | Cc1ncc([N+](=O)[O-])n1CCS(=O)(=O)N1CCOCC1 | Non-Toxic | 1.5 | 1.33 | 4.42 | –
6 | – | O=[N+]([O-])c1cn(CS(=O)(=O)NCCN2CCOCC2)cn1 | Non-Toxic | 1.3 | 7 | 2.48 | –
7 | 14.5 mM (≈ 4.6 mg/mL) | Cc1ncc([N+](=O)[O-])n1CCS(=O)(=O)N1CCN(C)CC1 | Non-Toxic | 0.6 | 1.8 | 2.80 | –
8 | 450 mM (≈ 144 mg/mL) | O=[N+]([O-])c1nccn1CS(=O)(=O)NCCN1CCOCC1 | Non-Toxic | 50 | 10.5 | 4.10 | Ratio (HCT-116 [10]): 3.9; fold change (FC) (HCT-116 [18]): 0.89; Ratio (HCT-116 [19]): 1.28; pIC50 (HCT-116 [11]): 2.32 to 3.42; fold change (FC) (HCT-116 [12]): 0.51
9 | > 100 mM | COCC(O)Cn1ccnc1[N+](=O)[O-] (configuration not stated) [MISONIDAZOLE] | Non-Toxic | >62.44 | 7.1 | 3.28 | Activity [20]: -389 mV
10 | 59.3 mM (≈ 15.7 mg/mL) | O=C(O)CNS(=O)(=O)Cn1ccnc1[N+](=O)[O-] | Non-Toxic | 10 | 4 | 3.05 | pIC50 (HCT-116 [11]): 2.32 to 3.42
11 | 16.1 mM (≈ 4.88 mg/mL) | O=[N+]([O-])c1nccn1CS(=O)(=O)NCCN1CCCC1 | Non-Toxic | 96 | 1.7 | 4.96 | pIC50 (HCT-116 [11]): 2.32 to 3.42
12 | 17 mM (≈ 5.21 mg/mL) | COCCCNS(=O)(=O)CCn1c([N+](=O)[O-])cnc1C | Non-Toxic | 1.2 | 5 | 2.43 | –
13 | – | O=[N+]([O-])c1nccn1CCS(=O)(=O)NCCOP(=O)(O)O | – | – | – | – | Drug uptake (Mus musculus [22]): 2.2 mmol/kg; Cmax [23]: 390 µM; Ratio (HCT-116 [24]): 2.9; Tmax [25]: 10 min; Cmax (Plasma): 1140 µM; Tmax [26]: 10 min
14 | 44.1 mM (≈ 15.3 mg/mL) | Cc1ncc([N+](=O)[O-])n1CCS(=O)(=O)NCCN1CCOCC1 | Non-Toxic | 1.4 | 2.71 | 3.10 | –
15 | > 53.8 mM | Cc1ncc([N+](=O)[O-])n1CCS(=O)(=O)NCCCN(C)C | Non-Toxic | 3 | 8 | 2.92 | –
16 | 16 mM (≈ 4.45 mg/mL) | COCCNS(=O)(=O)CCn1cnc([N+](=O)[O-])c1 | Non-Toxic | – | 9 | < 2.28 | Activity [20]: -538 mV
17 | 46.5 mM (≈ 16.1 mg/mL) | Cc1ncc([N+](=O)[O-])n1CCS(=O)(=O)N1CCC(N(C)C)CC1 | Non-Toxic | 2.9 | 12 | 3.15 | Ratio (HCT-116 [14]): 1.67; fold change (FC) (HCT-116 [15]): 2.3; fold change (FC) (HCT-116 [16]): 1.15; Ratio (HCT-116 [17]): 25
18 | 72.1 mM (≈ 20.1 mg/mL) | O=C(O)CCNS(=O)(=O)Cn1ccnc1[N+](=O)[O-] | Non-Toxic | 1 | 2 | 2.36 | pIC50 (HCT-116 [11]): 2.32 to 3.42
19 | – | O=[N+]([O-])c1cn(CS(=O)(=O)NCCO)cn1 | – | <0.5 | – | < 2.22 | –
20 | – | O=[N+]([O-])c1cncn1CCS(=O)(=O)NCCOP(=O)(O)O | – | – | – | – | Drug uptake (Mus musculus [22]): 2.2 mmol/kg; Ratio (HCT-116 [24]): 2.6
21 | 59.4 mM (≈ 16.5 mg/mL) | COCCNS(=O)(=O)CCn1ccnc1[N+](=O)[O-] | Non-Toxic | 5 | 6.4 | 3.40 | Activity [20]: -391 mV; pIC50 (HCT-116 [11]): 2.32 to 3.42
22 | 45.7 mM (≈ 15.2 mg/mL) | CCN(CC)CCNS(=O)(=O)CCn1c([N+](=O)[O-])cnc1C | Non-Toxic | 2 | 9 | 2.89 | –
23 | – | O=[N+]([O-])c1cncn1CS(=O)(=O)NCCOP(=O)(O)O | – | – | – | – | Activity (Mus musculus [21]): Non-Toxic; Drug uptake (Mus musculus [22]): 2.2 mmol/kg; Cmax [23]: 140 µM; Ratio (HCT-116 [24]): 13; Tmax [25]: 10 min; Cmax (Plasma): 1100 µM; Tmax [26]: 30 min
24 | > 100 mM | O=[N+]([O-])c1cn(CCS(=O)(=O)NCCO)cn1 | Non-Toxic | 1 | 6.3 | 1.96 | –

Row | Compound | solubility [13] | Activity (HCT-116 [3]) | Ratio IC50 (HCT-116 [4]) | Ratio (HCT-116 [7]) | pIC50 (HCT-116 [9]) | other results
25 | O=[N+]([O-])c1nccn1CS(=O)(=O)NCCOP(=O)(O)O | 185 mM (≈ 61.1 mg/mL) | – | – | – | – | Activity (Mus musculus [21]): Non-Toxic; Drug uptake (Mus musculus [22]): 2.2 mmol/kg; Cmax [23]: 320 µM; Ratio (HCT-116 [24]): 10; Tmax [25]: 10 min; Cmax (Plasma): 900 µM; Tmax [26]: 10 min
